Screening results from PubChem.
APJ antagonist: APJ receptor antagonism. P35414. CHO-K1 APJ beta-arrestin complementation, luminescence. inhibition, % at 20 µM. actives 0.32% (n = 330,000). AID 2521;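 active = inhibition above about 40% at 20 µM, limit read from the data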;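 also: cells challenged with 10 nM apelin-13 agonist together with compound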
Target sequence (P35414 whole entry, looked up): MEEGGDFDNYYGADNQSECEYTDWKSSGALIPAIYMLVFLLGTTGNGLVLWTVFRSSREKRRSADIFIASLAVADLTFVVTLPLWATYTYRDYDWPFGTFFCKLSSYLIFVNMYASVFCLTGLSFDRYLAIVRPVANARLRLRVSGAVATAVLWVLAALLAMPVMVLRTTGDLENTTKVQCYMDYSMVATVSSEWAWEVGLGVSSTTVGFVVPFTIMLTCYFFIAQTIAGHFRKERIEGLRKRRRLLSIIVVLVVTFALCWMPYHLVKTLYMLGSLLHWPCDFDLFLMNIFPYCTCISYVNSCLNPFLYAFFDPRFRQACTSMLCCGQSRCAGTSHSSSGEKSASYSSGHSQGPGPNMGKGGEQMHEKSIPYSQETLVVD
CXCR6 block: inhibitors of human CXCR6 receptor; O00574; CHO-K1 PathHunter CXCR6 beta-arrestin, luminescence; inhibition, % at 20 µM; actives 0.36% (n = 360,000); AID 602244; in the data active = inhibition above about 34%, passing the limit was not always enough;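 also: antagonist mode with CXCL16 agonist at 10 nM final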
EBI2 block: blocks human EBI2 receptor beta-arrestin signaling. P32249. AID 651636. actives 0.81% (n = 360,000). inhibition, % at 5 µM. EBI2 beta-arrestin recruitment, luminescence, 7a,25-OHC stimulated; in the data active = inhibition above about 38%;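 also: enzyme fragment complementation signal reports receptor beta-arrestin coupling in cells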
CCR6 antag: blocks CCL20-driven beta-arrestin recruitment at human CCR6 | P51684 | CHO-K1 CCR6 PathHunter beta-arrestin, luminescence, CCL20-stimulated | inhibition, % at 20 µM | actives 0.49% (n = 340,000) | AID 493098;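 active = compounds whose inhibition of the agonist-driven luminescence signal at 20 µM reaches about 50%, limit read from the data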;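 also: cells stimulated with CCL20 at 14 nM final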
HTR2A ag: agonists of mouse serotonin 5-HT2A receptor (HTR2A). activation, % at 7.6 µM. P35363. CHO-K1 mHTR2A beta-arrestin complementation, luminescence; percent of 30 µM serotonin response. actives 0.66% (n = 360,000);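 active = activation above a run cutoff, the mean activation of all tested compounds plus 3 SD, cut at about 14% in these data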
APJ ag: activates the human apelin receptor APJ. P35414. CHO-K1 APJ PathHunter beta-arrestin, luminescence; 0% DMSO wells, 100% apelin. activation, % at 20 µM. actives 0.11% (n = 330,000);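 active = activation more than six SD over the plate average, tested at 20 µM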
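assay system = CHO-K1 APJ beta-arrestin complementation cell line | input = cell density 1000 per well | dosing = compound 20 µM once, DMSO 1% | timing = compound 90 min 25 °C, reagent 1 h | measured by = luminescence from split beta-galactosidase complementation, Galacton Star/Emerald II substrate | read-out basis = APJ agonist activity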
OPRM1 ag: counter-screen for mouse HTR2A agonists: human mu opioid receptor agonists; shares compounds with HTR2A ag; U2OS OPRM1 beta-arrestin PathHunter, luminescence; DMSO 0%, DAMGO 9.3 µM 100%; activation, % at 9.3 µM; actives 5.3% (n = 2,300); AID 624380;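 active = mean activation above the mean of DMSO-only wells plus 3 SD, cut at about 0.5% in these data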
m5-HT2A ag conf: confirmation of mouse HTR2A serotonin receptor agonists; activation, % at 7.6 µM; shares compounds with HTR2A ag; CHO-K1 PathHunter beta-arrestin recruitment, luminescence; DMSO 0%, 30 µM serotonin 100%; AID 624381; actives 19% (n = 2,300);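 active = mean activation across triplicates above the hit threshold derived in the original primary screen, cut at about 15% in these data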
Large screens that a line does not name were inactive (follow-up assays come after a bar, where shown). This is a sample that favours compounds with a hit; in the whole collection about 2.1% have one here.

CCCNC(=O)c1cc2c3ccccc3n(C)c2s1	none
Cc1cccc(C2CN(C)CCc3c2cc(O)c(O)c3Cl)c1 (stereo not given)	HTR2A ag 22 | OPRM1 ag inactive | m5-HT2A ag conf 34
CCCc1ccc(C(=O)CN2C(=O)C(=O)N(C3CCCC3)C2=O)cc1	HTR2A ag 18 | OPRM1 ag 1.3 | m5-HT2A ag conf inactive
CN(C)S(=O)(=O)c1cc(NC(=O)CN2CCN(c3ccccc3)CC2)ccc1Cl	HTR2A ag 17.8 | OPRM1 ag inactive | m5-HT2A ag conf 45.4
O=C(c1ccc(F)cc1)N1CCC(N2CCCCCC2)CC1	none
Cc1ccc(C)c(NC(=O)c2ccccc2Sc2ccc([N+](=O)[O-])cc2Cl)c1	none
O=C(OCc1ccc(Cl)c(Cl)c1)c1cnccn1	none
Cc1csc2c(N3CCN(C(=S)Nc4ccc(F)cc4F)CC3)ncnc12	HTR2A ag 34 | OPRM1 ag inactive | m5-HT2A ag conf inactive
CCC(CC)C(=O)NCCc1cc2ccc(C)cc2[nH]c1=O	HTR2A ag 21.3 | OPRM1 ag inactive | m5-HT2A ag conf inactive
CCN1CCN(C(CNS(=O)(=O)c2ccc(OC)c(C)c2)c2cccnc2)CC1 (stereo not given)	HTR2A ag 20 | OPRM1 ag inactive | m5-HT2A ag conf inactive
CCOC(=O)C(C(=O)N(C)C)c1ncc(C(F)(F)F)cc1Cl (stereo not given)	HTR2A ag 19 | OPRM1 ag inactive | m5-HT2A ag conf inactive
COc1ccc(CC2(CO)CCN(C(C)COc3ccccc3)CC2)cc1 (stereo not given)	HTR2A ag 20.3 | OPRM1 ag inactive | m5-HT2A ag conf 85.4
CCN(C1=NS(=O)(=O)c2ccccc21)N(CC)S(=O)(=O)c1ccc(C)cc1	none
CCOc1ccc(-c2nnn(CC(=O)NCc3ccc(OC)cc3)n2)cc1OCC	none
COc1cc2c3nnc(-c4ccccc4)c-3cn(Cc3ccc(F)cc3)c2cc1OC	HTR2A ag 32 | OPRM1 ag inactive | m5-HT2A ag conf 21
COc1ccc(N/C(N)=N/c2nc(C)cc(C)n2)cc1	none (no result: APJ antagonist, CCR6 antag, APJ ag)
COc1ccc(C(=O)/C=C/C(=O)N(Cc2ccccc2)C(C(=O)NC2CCCCC2)c2ccncc2)c(O)c1 (stereo not given)	none
CCC(C)Nc1nc(-c2cccc(OC)c2O)nc2ccccc12 (stereo not given)	HTR2A ag 59 | OPRM1 ag inactive | m5-HT2A ag conf 33
O=C(c1cccc(C(=O)N(c2ccccn2)C2CCCCC2)c1)N(c1ccccn1)C1CCCCC1	HTR2A ag 30 | OPRM1 ag inactive | m5-HT2A ag conf 53
O=C(COC(=O)Cc1c[nH]c2ccccc12)Nc1ccccc1C(F)(F)F	none
Cc1cc(NC(=O)c2ccc3sc([C@@H]4O[C@H](CO)[C@H](O)[C@H](O)[C@H]4O)nc3c2)no1	HTR2A ag 21 (no result: APJ antagonist, CCR6 antag, APJ ag) | OPRM1 ag inactive | m5-HT2A ag conf inactive
Cc1ccc(NC(=O)CSc2nc3ccccc3c(=O)n2CCCN2CCCCC2)cc1Cl	HTR2A ag 30 | OPRM1 ag inactive | m5-HT2A ag conf inactive
COc1cc(NC(=O)COC(=O)CNC(=O)c2ccc(C)s2)cc(OC)c1	none
COc1ccc(S(=O)(=O)N2CCN(C(=O)CC(C)C)CC2)cc1	none
COc1cc(-c2ccc3sc(-c4ccsc4)c(C#CCO)c3c2)cc(OC)c1OC	HTR2A ag 18.2 | OPRM1 ag inactive | m5-HT2A ag conf inactive
CCN1CCN(c2ccc(S(=O)(=O)N3CCOCC3)cc2NC(=O)/C=C/c2ccc(OC)c(OC)c2)CC1	none
N#CCSc1nc2ccccc2c(=O)n1CCC(=O)NCCc1ccccc1	none
CCOc1ccc(NC(=O)N2CCN(S(C)(=O)=O)CC2)cc1	none
BrC(/C=N/N1CCN(Cc2ccccc2)CC1)=C/c1ccccc1	HTR2A ag 24 | OPRM1 ag inactive | m5-HT2A ag conf inactive
Cc1cccc(C)c1OCC(O)CN1CCN(c2ccccc2)CC1 (stereo not given)	HTR2A ag 15 | OPRM1 ag inactive | m5-HT2A ag conf 61
COc1ccc(OC)c(/C=C/C(=O)OCC(=O)NC2CCCCCCC2)c1	HTR2A ag 15.7 | OPRM1 ag inactive | m5-HT2A ag conf inactive
CC(C)CN(C(=O)CN1CCN(c2ccccc2O)CC1)c1c(N)n(CC(C)C)c(=O)[nH]c1=O	none
CC(C)(C)C1CC=C2C(C#N)=C(N)C(C#N)(C#N)C(c3cccs3)C2C1 (stereo not given)	none (no result: CXCR6 block, EBI2 block, CCR6 antag, HTR2A ag)
O=C(COC(=O)C1=COCCO1)NCc1ccc(Cl)cc1Cl	none (no result: APJ antagonist, CCR6 antag, APJ ag)
O=C(O)COc1ccc2nsnc2c1Cl	none
C[C@@H]1CN(Cc2nc(Cc3ccccc3F)no2)C[C@H](C)O1	none
COc1cc(NS(=O)(=O)c2ccc(NC(=O)Cc3ccccc3)cc2)nc(OC)n1	none
COc1cc(/C=C2\CCc3ccccc3C2=O)cc(OC)c1OC	HTR2A ag 19.1 | OPRM1 ag inactive | m5-HT2A ag conf inactive
Cn1ncc(Br)c1NC(=O)Nc1ccccc1	HTR2A ag 14 | OPRM1 ag 1.0 | m5-HT2A ag conf inactive
COCCn1c(SCC(=O)Nc2ccc(OC)cc2OC)nc2ccccc2c1=O	none
CC(CCc1ccccc1)NC(=O)C1CC1 (stereo not given)	none
C=C(CO)C1Cc2cc(C(C)=O)ccc2O1 (stereo not given)	none
CC(C)c1cc(-c2cc(-c3ccc(Cl)cc3)on2)nc(NCC2CC2)n1	none
Cc1ccc(CS(=O)(=O)c2ncc(Cl)c(C(=O)Nc3nnc(C(C)C)s3)n2)cc1	none
COc1cc(NC(=O)c2c(F)c(F)c(OC)c(F)c2F)ccc1NC(=O)c1cccs1	HTR2A ag 16 | OPRM1 ag inactive | m5-HT2A ag conf inactive
Cc1cccc(NC(=O)c2ccc(NCCO)c([N+](=O)[O-])c2)n1	none
CC1(OC(=O)C2CCCC2)C(=O)C=C2C=C(c3ccsc3)N(C3CC3)C=C2C1=O (stereo not given)	HTR2A ag 15 | OPRM1 ag inactive | m5-HT2A ag conf inactive
CCCCc1c(C)nn(-c2nnc3c4ccccc4n(CC)c3n2)c1C	HTR2A ag 15 | OPRM1 ag inactive | m5-HT2A ag conf inactive
O=[N+]([O-])c1ccc(OCC(O)CN2CCN(c3ccccc3F)CC2)cc1 (stereo not given)	HTR2A ag 20 | OPRM1 ag inactive | m5-HT2A ag conf 46
Cc1ccc(-c2nc3cc(NS(=O)(=O)c4ccc(C)cc4)ccc3o2)cc1	none
